Consider 18 molecules from ChEMBL document CHEMBL1145813, “Synthesis and evaluation of 11C-labeled 6-substituted 2-arylbenzothiazoles as amyloid imaging agents” (J Med Chem, 2003).

The nature of data set [1]: Apparent lipophilicity was determined.
Data set [2] is described as follows: Percent injected dose per gram of compound to Swiss-Webster mice brain was measured after 2 min of intravenous injection. The class given is functional, Mus musculus. The procedure, abridged: (§1)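 Female Swiss-Webster mice (23–35 g) received 0.37–3.7 MBq of high specific activity (>7.4 GBq/μmol) 11C-labeled derivative by lateral tail vein, in ≤0.10 mL of 93% isotonic saline/7% ethanol. Mice were killed at 2 or 30 min, and whole brain minus cerebellum was gamma-counted and decay-corrected against injectate standards. %ID/g was multiplied by body weight (kg). The 2 min/30 min ratio was taken from these values.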

Data set [3] can be described thus: Percent injected dose per gram of compound to Swiss-Webster mice brain was measured after 30 min of intravenous injection. The class given is functional, Mus musculus. The procedure, abridged:
as §1

Data set [4] is described as follows: Ratio of percent injected dose per gram of compound to Swiss-Webster mice brain after 2 min and 30 min of intravenous injection. The class given is functional. In a few lines:
as §1

Data set [5] deals with Amyloid-beta precursor protein (Homo sapiens, UniProt P05067). Put plainly: Binding affinity for Amyloid beta 1-40 aggregates in competition with [N-methyl-3H] BTA-1.
Chain of Amyloid-beta precursor protein (P05067 whole entry): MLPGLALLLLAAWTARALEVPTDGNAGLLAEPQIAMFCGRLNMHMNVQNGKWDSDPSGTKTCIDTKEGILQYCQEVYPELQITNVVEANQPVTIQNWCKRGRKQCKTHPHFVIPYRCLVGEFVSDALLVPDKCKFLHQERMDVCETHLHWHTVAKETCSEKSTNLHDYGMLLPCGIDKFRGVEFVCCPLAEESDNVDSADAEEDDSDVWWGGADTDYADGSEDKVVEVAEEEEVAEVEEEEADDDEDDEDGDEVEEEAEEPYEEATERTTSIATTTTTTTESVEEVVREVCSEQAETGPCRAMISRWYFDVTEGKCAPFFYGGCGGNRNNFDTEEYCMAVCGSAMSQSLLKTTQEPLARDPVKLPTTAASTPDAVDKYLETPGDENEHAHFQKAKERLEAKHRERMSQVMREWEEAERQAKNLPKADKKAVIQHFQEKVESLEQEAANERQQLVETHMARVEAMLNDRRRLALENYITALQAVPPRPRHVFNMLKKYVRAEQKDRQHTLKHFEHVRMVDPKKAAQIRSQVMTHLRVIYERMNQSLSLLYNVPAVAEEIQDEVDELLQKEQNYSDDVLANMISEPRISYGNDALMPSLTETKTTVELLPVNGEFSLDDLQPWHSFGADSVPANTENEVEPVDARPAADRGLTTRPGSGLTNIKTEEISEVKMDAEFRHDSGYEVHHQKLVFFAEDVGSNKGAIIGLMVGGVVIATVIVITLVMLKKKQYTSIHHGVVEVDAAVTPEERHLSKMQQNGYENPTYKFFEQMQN

For orientation: chromatographic logD means lipophilicity estimated from chromatographic retention. As usually defined, the Ki is the dissociation constant of the complex between target and ligand, obtained from inhibition or displacement. A higher Ki goes with lower affinity. For the molecule `COc1ccc2nc(-c3ccc(N(C)C)cc3)sc2c1`, the chromatographic logD in data set [1] was determined as 3.3. Besides, the figures for the ID in data set [2] and in data set [3] were 0.16% and 0.14%, respectively. For the same molecule, the Ratio in data set [4] is 1.1. Further, the Ki in data set [5] is 1.9 nM.
`CNc1ccc(-c2nc3ccc(Br)cc3s2)cc1`: the chromatographic logD in data set [1] came to 3.6. Also, the ID in data set [2] and in data set [3] was 0.12% throughout. For the same molecule, the Ratio in data set [4] amounted to 1. In data set [5], this molecule showed an inhibitory constant (Ki) of 1.7 nM.
Regarding `Cc1ccc2nc(-c3ccc(N(C)C)cc3)sc2c1`, the chromatographic logD in data set [1] worked out at 3.8. Moreover, the ID came to 0.078% in data set [2] and 0.15% in data set [3]. Also, in data set [4], the Ratio was 0.52. The molecule further yielded a Ki in data set [5] of 64 nM.
Consider `CNc1ccc(-c2nc3ccc(C)cc3s2)cc1`, for which the chromatographic logD in data set [1] came to 3.1. For the same molecule, the results for the ID in data set [2] and in data set [3] were 0.22% and 0.083%, respectively.
For the molecule `CN(C)c1ccc(-c2nc3ccc(Br)cc3s2)cc1`, the chromatographic logD in data set [1] was found to be 4.4. Further, the ID worked out at 0.054% in data set [2] and 0.11% in data set [3]. The Ratio in data set [4] is on record as 0.49. For the same molecule, in data set [5], the affinity, expressed as Ki, was 2.9 nM.
With `CN(C)c1ccc(-c2nc3ccc(O)cc3s2)cc1`, in data set [1], the chromatographic logD was 2. Also, the values for the ID in data set [2] and in data set [3] were 0.32% and 0.1%, respectively. The Ratio in data set [4] worked out at 3. For the same molecule, the inhibitory constant (Ki) in data set [5] was found to be 4.4 nM.
Consider `COc1ccc2nc(-c3ccc(N)cc3)sc2c1`, for which, in data set [1], the chromatographic logD turned out to be 1.9. For the same molecule, the ID is 0.32% in data set [2] and 0.084% in data set [3]. In addition, in data set [4], the Ratio is 3.8. Further, the affinity in data set [5] corresponds to a Ki of 7 nM.
As for `CN(C)c1ccc(-c2nc3ccc(C#N)cc3s2)cc1`, the chromatographic logD in data set [1] was 3.2. Moreover, the ID came to 0.24% in data set [2] and 0.097% in data set [3]. Besides, the Ratio in data set [4] was found to be 2.5. The same molecule displayed an inhibitory constant (Ki) in data set [5] of 11 nM.
Taken in the same sequence, the figures for `CNc1ccc(-c2nc3ccc(C#N)cc3s2)cc1` were 2.5, 0.32%, 0.063%, 5 and 8.6 nM.
For the molecule `CN(C)c1ccc(-c2nc3ccccc3s2)cc1`, the chromatographic logD in data set [1] is 3.4. Further, the ID in data set [2] is reported as 0.19%; in data set [3] it was 0.078%. Besides, the Ratio in data set [4] amounted to 2.5. The molecule also yielded a Ki in data set [5] of 4 nM.
For `Nc1ccc(-c2nc3ccc(Br)cc3s2)cc1`, the chromatographic logD in data set [1] was determined as 2.9. In data set [5], this molecule showed an inhibition constant (Ki) of 7.2 nM.
As to `Cc1ccc2nc(-c3ccc(N)cc3)sc2c1`, the chromatographic logD in data set [1] worked out at 2.4. The molecule also had a Ki in data set [5] of 9.5 nM.
Regarding `Nc1ccc(-c2nc3ccccc3s2)cc1`, the chromatographic logD in data set [1] was 2. The molecule also had a Ki in data set [5] of 37 nM.
Take `N#Cc1ccc2nc(-c3ccc(N)cc3)sc2c1`: in data set [1], the chromatographic logD was determined as 1.8. The molecule further had a Ki in data set [5] of 64 nM.
On to `CNc1ccc(-c2nc3ccccc3s2)cc1`, for which the chromatographic logD in data set [1] turned out to be 2.7. Also, the ID in data set [2] was determined as 0.43%; in data set [3], 0.057%.
Consider `Nc1ccc(-c2nc3ccc(O)cc3s2)cc1`, for which the inhibition constant (Ki) in data set [5] came to 46 nM.
Regarding `CNc1ccc(-c2nc3ccc(OC)cc3s2)cc1`, the chromatographic logD in data set [1] was 2.6. In addition, the ID came to 0.33% in data set [2] and 0.1% in data set [3]. For the same molecule, in data set [4], the Ratio is on record as 3.2. In data set [5], this molecule showed a Ki of 4.9 nM.
Regarding `CNc1ccc(-c2nc3ccc(O)cc3s2)cc1` [PITTSBURGH COMPOUND B UNLABELLED], the figures for the ID in data set [2] and in data set [3] were 0.21% and 0.018%, respectively.
